Source: ChEMBL document CHEMBL1129264, “Mercaptoacyl dipeptides as orally active dual inhibitors of angiotensin-converting enzyme and neutral endopeptidase” (1996)
Each block holds one molecule with its values, some of them ahead of it.

Assays:
[1] = molecular target: T1, Angiotensin-converting enzyme (Rattus norvegicus) (UniProt P47820); test: Compound was tested for plasma inhibition of Angiotensin I converting enzyme activity in the conscious rat. Expressed as Inhibition of AI pressor response at 1 hr at a dose of 13.1 mg/kg po; format: organism-based; set-up: dose 13.1 mg/kg
T1 sequence (whole entry): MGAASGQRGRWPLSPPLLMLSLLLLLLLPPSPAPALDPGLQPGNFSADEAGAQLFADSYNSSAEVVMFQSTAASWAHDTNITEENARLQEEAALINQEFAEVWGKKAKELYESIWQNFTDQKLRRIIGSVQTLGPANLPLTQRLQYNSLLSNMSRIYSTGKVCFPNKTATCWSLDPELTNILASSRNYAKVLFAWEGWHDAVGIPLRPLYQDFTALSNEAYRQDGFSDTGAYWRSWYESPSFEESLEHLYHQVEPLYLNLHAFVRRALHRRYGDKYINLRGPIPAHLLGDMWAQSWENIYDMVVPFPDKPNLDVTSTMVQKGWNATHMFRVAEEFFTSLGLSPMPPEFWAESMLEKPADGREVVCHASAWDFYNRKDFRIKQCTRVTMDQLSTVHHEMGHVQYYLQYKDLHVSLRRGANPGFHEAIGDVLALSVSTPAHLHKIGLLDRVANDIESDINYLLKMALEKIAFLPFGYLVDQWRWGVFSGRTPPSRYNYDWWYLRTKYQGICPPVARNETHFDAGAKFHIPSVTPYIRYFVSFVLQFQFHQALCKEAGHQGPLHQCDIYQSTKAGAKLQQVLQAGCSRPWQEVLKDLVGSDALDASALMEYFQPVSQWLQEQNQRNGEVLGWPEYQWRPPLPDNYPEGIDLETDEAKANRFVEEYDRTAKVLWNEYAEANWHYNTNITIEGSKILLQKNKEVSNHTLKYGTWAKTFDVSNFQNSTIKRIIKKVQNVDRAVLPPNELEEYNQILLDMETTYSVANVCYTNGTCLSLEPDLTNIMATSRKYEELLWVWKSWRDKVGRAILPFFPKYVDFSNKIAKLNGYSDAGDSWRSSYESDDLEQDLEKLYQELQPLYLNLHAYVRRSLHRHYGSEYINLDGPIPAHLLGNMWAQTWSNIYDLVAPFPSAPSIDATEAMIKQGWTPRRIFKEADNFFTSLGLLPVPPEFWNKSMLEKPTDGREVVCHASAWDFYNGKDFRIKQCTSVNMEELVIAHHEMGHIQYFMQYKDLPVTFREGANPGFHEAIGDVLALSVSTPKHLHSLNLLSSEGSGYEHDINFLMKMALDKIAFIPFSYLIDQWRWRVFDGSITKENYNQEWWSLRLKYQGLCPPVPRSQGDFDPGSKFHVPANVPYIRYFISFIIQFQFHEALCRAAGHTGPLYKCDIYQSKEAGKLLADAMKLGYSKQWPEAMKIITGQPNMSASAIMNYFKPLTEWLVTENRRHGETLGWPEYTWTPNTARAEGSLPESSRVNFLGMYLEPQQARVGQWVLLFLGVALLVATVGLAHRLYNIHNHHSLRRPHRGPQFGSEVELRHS
Summary of the method: (§1)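 Male conscious normotensive Sprague-Dawley rats (275-390 g), given femoral arterial and venous catheters under methohexital sodium (75 mg/kg ip) anesthesia. Next day, pressor responses to three angiotensin-I challenges (300 ng/kg iv) recorded by direct arterial pressure. Compound then dosed orally, and AI challenge repeated at set times. Each post-dose response compared with the mean of the three baseline responses, giving % inhibition.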

[2] = molecular target: T1, Angiotensin-converting enzyme (Rattus norvegicus); test: Compound was tested for plasma inhibition of Angiotensin I converting enzyme activity in the conscious rat. Expressed as Inhibition of AI pressor response at 2 hr at a dose of 13.1 mg/kg po; format: organism-based; set-up: dose 13.1 mg/kg; summary of the method: as §1
[3] = molecular target: T1, Angiotensin-converting enzyme (Rattus norvegicus); test: Compound was tested for plasma inhibition of Angiotensin I converting enzyme activity in the conscious rat. Expressed as Inhibition of AI pressor response at 6 hr at a dose of 13.1 mg/kg po; format: organism-based; set-up: dose 13.1 mg/kg
Summary of the method: (§2)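 Male conscious normotensive Sprague-Dawley rats (275-390 g), prepared under methohexital sodium (75 mg/kg ip) with femoral arterial and venous catheters. The next day, pressor responses to three angiotensin-I challenges (300 ng/kg iv) were recorded. Compound was then given orally and angiotensin-I challenges were repeated at set times. Percent inhibition is relative to the mean of the three baseline responses.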

[4] = molecular target: T1, Angiotensin-converting enzyme (Rattus norvegicus); test: Compound was tested for plasma inhibition of Angiotensin I converting enzyme activity in the conscious rat. Expressed as Inhibition of AI pressor response at 4 hr at a dose of 13.1 mg/kg po; format: organism-based; set-up: dose 13.1 mg/kg; summary of the method: as §2
[5] = tested on: Rattus norvegicus; test: Plasma ANF Concentration in the Conscious Rat at a dose of 13.1(po)mg/kg at 0.5 h; format: functional
Summary of the method: (§3)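 Male Sprague-Dawley rats (275-390 g) received femoral artery and vein catheters under ketamine (150 mg/kg)/acepromazine and recovered for 24 h, tethered, before study conscious. ratANF(99-126) was infused at 450 ng/kg/min iv for 5 h. Baseline blood was drawn at 60 min into the infusion, then compound was given po.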

[6] = tested on: Rattus norvegicus; test: Plasma ANF Concentration in the Conscious Rat at a dose of 13.1(po)mg/kg at 1 h; format: functional; summary of the method: as §3
[7] = tested on: Rattus norvegicus; test: Plasma ANF Concentration in the Conscious Rat at a dose of 13.1(po)mg/kg at 2 h; format: functional; summary of the method: as §3
[8] = tested on: Rattus norvegicus; test: Plasma ANF Concentration in the Conscious Rat at a dose of 13.1(po)mg/kg at 4 h; format: functional; summary of the method: as §3
[9] = molecular target: T1, Angiotensin-converting enzyme (Rattus norvegicus); test: Compound was tested for plasma inhibition of Angiotensin I converting enzyme activity in the conscious rat. Expressed as Inhibition of AI pressor response at 6 hr at a dose of 13.5 mg/kg po; format: organism-based; set-up: dose 13.5 mg/kg; summary of the method: as §2
[10] = molecular target: T1, Angiotensin-converting enzyme (Rattus norvegicus); test: Compound was tested for plasma inhibition of Angiotensin I converting enzyme activity in the conscious rat. Expressed as Inhibition of AI pressor response at 1 hr at a dose of 13.5 mg/kg po; format: organism-based; set-up: dose 13.5 mg/kg; summary of the method: as §1
[11] = molecular target: T1, Angiotensin-converting enzyme (Rattus norvegicus); test: Compound was tested for plasma inhibition of Angiotensin I converting enzyme activity in the conscious rat. Expressed as Inhibition of AI pressor response at 4 hr at a dose of 13.5 mg/kg po; format: organism-based; set-up: dose 13.5 mg/kg; summary of the method: as §2
[12] = molecular target: T1, Angiotensin-converting enzyme (Rattus norvegicus); test: Compound was tested for plasma inhibition of Angiotensin I converting enzyme activity in the conscious rat. Expressed as Inhibition of AI pressor response at 2 hr at a dose of 13.5 mg/kg po; format: organism-based; set-up: dose 13.5 mg/kg; summary of the method: as §1
[13] = tested on: Rattus norvegicus; test: Plasma ANF Concentration in the Conscious Rat at a dose of 13.5(po)mg/kg at 0.5 h; format: functional
Summary of the method: (§4)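 Male Sprague-Dawley rats (275-390 g), catheterized in femoral artery and vein under ketamine (150 mg/kg)/acepromazine, tethered and recovered 24 h, studied conscious. Continuous iv rat ANF(99-126) infusion at 450 ng/kg/min for 5 h; baseline blood at 60 min, then oral dosing, sampling at 30-240 min.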

[14] = tested on: Rattus norvegicus; test: Plasma ANF Concentration in the Conscious Rat at a dose of 13.5(po)mg/kg at 1 h; format: functional; summary of the method: as §4
[15] = tested on: Rattus norvegicus; test: Plasma ANF Concentration in the Conscious Rat at a dose of 13.5(po)mg/kg at 2 h; format: functional; summary of the method: as §4
[16] = tested on: Rattus norvegicus; test: Plasma ANF Concentration in the Conscious Rat at a dose of 13.5(po)mg/kg at 4 h; format: functional; summary of the method: as §4
[17] = molecular target: T1, Angiotensin-converting enzyme (Rattus norvegicus); test: Compound was tested for plasma inhibition of Angiotensin I converting enzyme activity in the conscious rat. Expressed as Inhibition of AI pressor response at 1 hr at a dose of 13.2 mg/kg po; format: organism-based; set-up: dose 13.2 mg/kg; summary of the method: as §1
[18] = molecular target: T1, Angiotensin-converting enzyme (Rattus norvegicus); test: Compound was tested for plasma inhibition of Angiotensin I converting enzyme activity in the conscious rat. Expressed as Inhibition of AI pressor response at 4 hr at a dose of 13.2 mg/kg po; format: organism-based; set-up: dose 13.2 mg/kg; summary of the method: as §2
[19] = molecular target: T1, Angiotensin-converting enzyme (Rattus norvegicus); test: Compound was tested for plasma inhibition of Angiotensin I converting enzyme activity in the conscious rat. Expressed as Inhibition of AI pressor response at 2 hr at a dose of 13.2 mg/kg po; format: organism-based; set-up: dose 13.2 mg/kg; summary of the method: as §1
[20] = molecular target: T1, Angiotensin-converting enzyme (Rattus norvegicus); test: Compound was tested for plasma inhibition of Angiotensin I converting enzyme activity in the conscious rat. Expressed as Inhibition of AI pressor response at 6 hr at a dose of 13.2 mg/kg po; format: organism-based; set-up: dose 13.2 mg/kg; summary of the method: as §2
[21] = tested on: Rattus norvegicus; test: Plasma ANF Concentration in the Conscious Rat at a dose of 13.2(po)mg/kg at 0.5 h; format: functional; summary of the method: as §3
[22] = tested on: Rattus norvegicus; test: Plasma ANF Concentration in the Conscious Rat at a dose of 13.2(po)mg/kg at 1 h; format: functional; summary of the method: as §3
[23] = tested on: Rattus norvegicus; test: Plasma ANF Concentration in the Conscious Rat at a dose of 13.2(po)mg/kg at 2 h; format: functional; summary of the method: as §3
[24] = tested on: Rattus norvegicus; test: Plasma ANF Concentration in the Conscious Rat at a dose of 13.2(po)mg/kg at 4 h; format: functional; summary of the method: as §3

inhibition [1]: 85%
inhibition [2]: 84%
inhibition [3]: 64%
inhibition [4]: 81%
SMILES: COc1ccc(C[C@H](NC(=O)C2(NC(=O)[C@H](SC(C)=O)C(C)C)CCCC2)C(=O)OCc2ccccc2)cc1
Control [5]: 107%
Control [6]: 111%
Control [7]: 143%
Control [8]: 181%

inhibition [9]: 61%
inhibition [10]: 79%
inhibition [11]: 70%
inhibition [12]: 79%
SMILES: CCOC(=O)[C@H](Cc1ccc(OC(=O)COC)cc1)NC(=O)C1(NC(=O)[C@H](SC(C)=O)C(C)C)CCCC1
Control [13]: 203%
Control [14]: 263%
Control [15]: 252%
Control [16]: 223%

inhibition [17]: 99%
inhibition [18]: 87%
inhibition [19]: 97%
inhibition [20]: 63%
SMILES: COc1ccc(C[C@H](NC(=O)C2(NC(=O)[C@H](SC(C)=O)C(C)C)CCCC2)C(=O)OCc2cccnc2)cc1
Control [21]: 223%
Control [22]: 267%
Control [23]: 260%
Control [24]: 332%
